The entries come from a sample that favours hits as a whole.
IDH1 R132H inh – inhibitors of IDH1 R132H reductase, primary screen, biochemical, plate reader, single point | Isocitrate dehydrogenase [NADP] cytoplasmic (Homo sapiens), O75874 | diaphorase/resazurin fluorescence, 60 min | inhibition, % at 10 µM | 0.18% of 70,000 active | AID 624101, 2012; in the data active = inhibition above about 34%; inconclusive = no clear call, values can overlap the other calls; inactive = below about 11%;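 also: 0% = DMSO and 100% = no enzyme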
Target sequence (O75874 whole entry R132H): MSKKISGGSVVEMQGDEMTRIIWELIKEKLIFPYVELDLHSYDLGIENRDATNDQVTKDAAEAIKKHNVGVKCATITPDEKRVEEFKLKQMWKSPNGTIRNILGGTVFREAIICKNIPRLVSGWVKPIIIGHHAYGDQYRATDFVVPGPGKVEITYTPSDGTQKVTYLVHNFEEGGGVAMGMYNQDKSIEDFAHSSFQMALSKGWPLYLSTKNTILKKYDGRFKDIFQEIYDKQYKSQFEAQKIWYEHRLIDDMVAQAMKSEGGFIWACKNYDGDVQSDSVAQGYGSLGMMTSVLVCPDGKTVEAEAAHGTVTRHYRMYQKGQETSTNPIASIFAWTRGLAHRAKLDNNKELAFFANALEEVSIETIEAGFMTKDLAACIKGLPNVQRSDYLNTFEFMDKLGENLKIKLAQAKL
T cruzi growth-1 – T. cruzi intracellular proliferation inhibitors, primary screen, cell-based, beta-gal Tulahuen parasites, NIH3T3 host, luminescence. T. cruzi beta-gal in NIH3T3, GalScreen luminescence, 90 h. inhibition, % at 8.34 µM. 5.9% of 77,000 active;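 active = mean inhibition above about 93%, with at least 55% of replicates each passing it, limit read from the data, passing the limit was not always enough; inconclusive = only one of those two conditions holds; inactive = neither condition holds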
GASC1 inh – inhibitors of GASC-1 (KDM4C) histone demethylase, primary screen, biochemical, single concentration HTS. Lysine-specific demethylase 4C (Homo sapiens), Q9H3R0. GST-KDM4C 2-372, H3K9me3 peptide, LANCE TR-FRET. inhibition, % at 12.5 µM. 0.15% of 96,000 active;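 active = mean replicate inhibition above about 25%, with at least 55% of replicates also reaching it, limit read from the data, passing the limit was not always enough; inconclusive = only one of those two conditions met; inactive = neither condition met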
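System: N-terminal GST-fused human GASC-1 (KDM4C) fragment, residues 2-372 / Amount: 10 nM GST-KDM4C in enzyme reaction / Also added: H3K9me3 peptide with Fe(II)/2OG / Times: 30 min demethylation and 1 h detection at room temperature / Signal: LANCE TR-FRET / Read-out basis: Fall in 671/618 emission ratio as inhibition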
T cruzi growth-2 – T. cruzi intracellular proliferation inhibitors, confirmation, cell-based, NIH3T3 host, beta-gal parasite, luminescence, cherry-pick; 72% of 5,600 active; shares compounds with T cruzi growth-1; T. cruzi beta-gal in NIH3T3, GalScreen luminescence, 90 h; inhibition, % at 8.35 µM;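 active = mean replicate inhibition above about 95% and at least 55% of replicates individually reaching it, limit read from the data; inconclusive = only one of the two criteria is met; inactive = neither criterion is met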
T cruzi growth-3 – inhibitors of intracellular T. cruzi replication, confirmation, NIH3T3 host cells, beta-gal parasites, cherry-pick, set 2; shares compounds with T cruzi growth-1; AID 651740, 2012; 21% of 5,600 active; T. cruzi beta-gal in NIH3T3, GalScreen luminescence, 90 h; inhibition, % at 2.09 µM;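 active = mean inhibition above about 95%, with at least 55% of replicates also reaching it, limit read from the data; inconclusive = meets just one of the two conditions; inactive = meets neither condition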;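 also: plate controls were neutral control median for no effect and positive control median for full effect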
NIH3T3 tox – cytotoxicity in mouse NIH/3T3 fibroblasts, confirmation, cytotoxicity control for T. cruzi proliferation inhibitor project, cell-based, cherry-pick, single point; shares compounds with T cruzi growth-1; NIH/3T3 viability, CellTiter-Glo ATP luminescence, 90 h; cytotoxicity (signal decrease), % at 8.35 µM; 14% of 5,600 active; AID 651742, 2012;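 active = mean signal decrease across replicates above about 35% based on untreated-well scatter, with enough replicates individually passing, limit read from the data; inconclusive = no rule stated though some were filed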;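 also: 0% = median of neutral control wells and 100% = median of positive control wells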
NIH3T3 tox 2 – NIH/3T3 fibroblast cytotoxicity, confirmation, cytotoxicity control, cell-based, cherry-pick, single point, set 2 | shares compounds with T cruzi growth-1 | NIH/3T3 viability, CellTiter-Glo ATP luminescence, 90 h | inhibition, % at 24.9 µM | 56% of 5,600 active | AID 651744, 2012;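 active = mean loss of cell viability signal at or above a set limit, and enough replicates individually reaching it; inconclusive = meets only the mean limit or only the replicate share; inactive = meets neither condition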;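 also: 0% = median of neutral control wells and 100% = median of positive control wells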
Numbers without * were called inactive; ? = inconclusive; · = no result shown.

SMILES | IDH1 R132H inh | T cruzi growth-1 | GASC1 inh | T cruzi growth-2 | T cruzi growth-3 | NIH3T3 tox | NIH3T3 tox 2
COc1cccc(S(=O)(=O)N(C)C[C@@H]2Oc3ncc(C#Cc4cccc(F)c4)cc3C(=O)N([C@H](C)CO)C[C@@H]2C)c1 | · | 110.0* | -0.8 | 102.5* | 56.6 | 28.8 | 33.4*
C[C@@H]1CCCCO[C@@H](CN(C)C(=O)Nc2ccccc2)[C@@H](C)CN([C@H](C)CO)C(=O)c2cc(NC(=O)NC3CCCCC3)ccc2O1 | 0.7 | 23.3 | -0.3 | · | · | · | ·
[N-]=[N+]=Nc1cccc(C(=O)NCCc2c[nH]c3ccccc23)c1 | 0.4 | · | · | · | · | · | ·
COc1ccc(Cl)cc1Nc1nc(N)nc(-c2cc3ccccc3o2)n1 | -0.5 | · | · | · | · | · | ·
CN1c2ccc(-c3ccc(C#N)cc3)cc2[C@@H]2[C@@H](CCN2C(=O)Nc2ccccc2F)[C@@H]1CO | · | 83.7 | -6.9 | · | · | · | ·
O=C([C@@H]1[C@@H](CO)[C@@H]2Cn3c(cccc3=O)[C@H]1N2Cc1ccccc1)N1CCCCC1 | · | 0.6 | 0.7 | · | · | · | ·
C[C@@H]1CN([C@@H](C)CO)S(=O)(=O)c2ccc(C#CC3CC3)cc2O[C@@H]1CN(C)C(=O)C1CCCCC1 | · | 100.0* | -1.0 | 105.2* | 88.2 | 14.3 | 19.9
C[C@@H]1CN([C@@H](C)CO)C(=O)c2cc(NS(=O)(=O)c3ccccc3)ccc2O[C@H]1CN(C)Cc1ccc(C(F)(F)F)cc1 | · | 94.3 | -0.2 | · | · | · | ·
CCCC#Cc1ccc([C@H]2[C@H](C#N)N(C(=O)C3CC3)[C@H]2CO)cc1 | · | 105.7* | -0.9 | 107.0* | 89.1 | -3.6 | 32.0*
CN1c2ccc(-c3ccc(F)cc3)cc2[C@H]2[C@H](CCN2C(=O)c2ccncc2)[C@@H]1CO | · | ? | 1.9 | 110.3* | 46.2 | 3.7 | ?
C[C@@H]1CCCCO[C@H](CN(C)C(=O)Nc2ccc(F)cc2)[C@H](C)CN([C@H](C)CO)C(=O)c2cc(NC(=O)Nc3ccc(C(F)(F)F)cc3)ccc2O1 | · | 92.6 | -2.6 | · | · | · | ·
C[C@H]1CN([C@@H](C)CO)S(=O)(=O)c2ccc(-c3ccc(F)cc3)cc2O[C@H]1CN(C)C(=O)Nc1ccc(F)cc1 | · | 120.3* | -1.3 | 100.9* | 80.9 | 62.1* | 76.3*
C[C@@H]1O[C@@H](O[C@@H]2[C@@H](O)[C@H](O[C@@H]3[C@@H](O)[C@H](C)O[C@@H](O[C@H]4[C@H](O[C@H]5CC[C@@]6(C)C(CC[C@]7(C)C6CC=C6[C@@H]8CC(C)(C)CC[C@]8(C(=O)O)CC[C@]67C)[C@]5(C)CO)OC[C@H](O)[C@@H]4O)[C@@H]3O)O[C@H](CO)[C@H]2O[C@@H]2O[C@H](CO)[C@@H](O[C@@H]3OC[C@@H](O)[C@H](O)[C@H]3O)[C@H](O)[C@H]2O)[C@H](O)[C@H](O)[C@H]1O (stereo partly specified) | 0.5 | · | · | · | · | · | ·
CCc1cccc(OCC(=O)Nc2cccc(-c3nnc(-c4ccccc4)o3)c2)c1 | -0.1 | · | · | · | · | · | ·
CC(C)NC(=O)N1[C@@H]2Cn3c(cccc3=O)[C@H]1[C@@H](C(=O)N1CCC(Cc3ccccc3)CC1)[C@@H]2CO | · | · | -1.0 | · | · | · | ·
O=C(CSc1nnc(-c2ccncc2)n1-c1ccccc1)Nc1c(Cl)cccc1Cl | -0.1 | · | · | · | · | · | ·
CS(=O)(=O)N(CC(=O)Nc1ccccc1Sc1ccccc1)c1cccc(C(F)(F)F)c1 | -0.1 | · | · | · | · | · | ·
C[C@@H]1CCCCO[C@H](CN(C)C(=O)Nc2cccc3ccccc23)[C@H](C)CN([C@@H](C)CO)C(=O)c2cc(NC(=O)Cc3ccccc3)ccc2O1 | 2.5 | 107.3* | -2.6 | 103.1* | 57.1 | 0.2 | -7.5
C[C@H](CO)N1C[C@H](C)[C@@H](CN(C)S(=O)(=O)c2ccc(C(F)(F)F)cc2)OCc2ccccc2-c2ccccc2C1=O | 0.5 | 101.7* | -1.6 | 102.0* | 79.1 | 27.5 | 54.0*

Bioassay records deposited in PubChem by Broad Institute.
